The source of these data is PMC7654701 (Chemical communications (Cambridge, England), 2020).

A value given as a limit tells only on which side of the number the result lay.

One series relates to class I HDACs. The note with it: cited from earlier work.
For the next series, the target named is HDAC3 (Homo sapiens, UniProt O15379). Put plainly: Western blot analysis of HDAC3 degradation in breast cancer cells. The class given is cell-based. The gist of the method: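 MDA-MB-468 cells were treated with test compound for 14 h, and HDAC3 was assessed by western blot with band intensity normalized to α-tubulin. For the mechanism arm, cells were pretreated for 1 h with 1 μM MG132 or 10 μM VHL032 before 125 nM compound. A time course used 125 nM. For washout, cells got 125 nM for 14 h, then drug-free medium for additional time.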
HDAC3, sequence (O15379 whole entry): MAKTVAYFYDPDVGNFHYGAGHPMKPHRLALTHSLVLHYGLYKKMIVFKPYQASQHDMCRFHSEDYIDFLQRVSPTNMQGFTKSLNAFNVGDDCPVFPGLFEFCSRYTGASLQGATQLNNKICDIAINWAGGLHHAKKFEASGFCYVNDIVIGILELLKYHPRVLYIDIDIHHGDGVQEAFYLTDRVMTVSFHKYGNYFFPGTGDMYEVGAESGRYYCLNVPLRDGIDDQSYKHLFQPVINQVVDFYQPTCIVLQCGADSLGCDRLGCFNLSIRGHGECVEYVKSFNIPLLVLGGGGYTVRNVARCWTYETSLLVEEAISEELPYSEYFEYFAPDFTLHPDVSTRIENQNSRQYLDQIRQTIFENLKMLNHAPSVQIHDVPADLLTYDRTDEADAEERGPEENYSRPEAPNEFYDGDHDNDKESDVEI
HDAC3, sequence (Q9Y618 whole entry partner): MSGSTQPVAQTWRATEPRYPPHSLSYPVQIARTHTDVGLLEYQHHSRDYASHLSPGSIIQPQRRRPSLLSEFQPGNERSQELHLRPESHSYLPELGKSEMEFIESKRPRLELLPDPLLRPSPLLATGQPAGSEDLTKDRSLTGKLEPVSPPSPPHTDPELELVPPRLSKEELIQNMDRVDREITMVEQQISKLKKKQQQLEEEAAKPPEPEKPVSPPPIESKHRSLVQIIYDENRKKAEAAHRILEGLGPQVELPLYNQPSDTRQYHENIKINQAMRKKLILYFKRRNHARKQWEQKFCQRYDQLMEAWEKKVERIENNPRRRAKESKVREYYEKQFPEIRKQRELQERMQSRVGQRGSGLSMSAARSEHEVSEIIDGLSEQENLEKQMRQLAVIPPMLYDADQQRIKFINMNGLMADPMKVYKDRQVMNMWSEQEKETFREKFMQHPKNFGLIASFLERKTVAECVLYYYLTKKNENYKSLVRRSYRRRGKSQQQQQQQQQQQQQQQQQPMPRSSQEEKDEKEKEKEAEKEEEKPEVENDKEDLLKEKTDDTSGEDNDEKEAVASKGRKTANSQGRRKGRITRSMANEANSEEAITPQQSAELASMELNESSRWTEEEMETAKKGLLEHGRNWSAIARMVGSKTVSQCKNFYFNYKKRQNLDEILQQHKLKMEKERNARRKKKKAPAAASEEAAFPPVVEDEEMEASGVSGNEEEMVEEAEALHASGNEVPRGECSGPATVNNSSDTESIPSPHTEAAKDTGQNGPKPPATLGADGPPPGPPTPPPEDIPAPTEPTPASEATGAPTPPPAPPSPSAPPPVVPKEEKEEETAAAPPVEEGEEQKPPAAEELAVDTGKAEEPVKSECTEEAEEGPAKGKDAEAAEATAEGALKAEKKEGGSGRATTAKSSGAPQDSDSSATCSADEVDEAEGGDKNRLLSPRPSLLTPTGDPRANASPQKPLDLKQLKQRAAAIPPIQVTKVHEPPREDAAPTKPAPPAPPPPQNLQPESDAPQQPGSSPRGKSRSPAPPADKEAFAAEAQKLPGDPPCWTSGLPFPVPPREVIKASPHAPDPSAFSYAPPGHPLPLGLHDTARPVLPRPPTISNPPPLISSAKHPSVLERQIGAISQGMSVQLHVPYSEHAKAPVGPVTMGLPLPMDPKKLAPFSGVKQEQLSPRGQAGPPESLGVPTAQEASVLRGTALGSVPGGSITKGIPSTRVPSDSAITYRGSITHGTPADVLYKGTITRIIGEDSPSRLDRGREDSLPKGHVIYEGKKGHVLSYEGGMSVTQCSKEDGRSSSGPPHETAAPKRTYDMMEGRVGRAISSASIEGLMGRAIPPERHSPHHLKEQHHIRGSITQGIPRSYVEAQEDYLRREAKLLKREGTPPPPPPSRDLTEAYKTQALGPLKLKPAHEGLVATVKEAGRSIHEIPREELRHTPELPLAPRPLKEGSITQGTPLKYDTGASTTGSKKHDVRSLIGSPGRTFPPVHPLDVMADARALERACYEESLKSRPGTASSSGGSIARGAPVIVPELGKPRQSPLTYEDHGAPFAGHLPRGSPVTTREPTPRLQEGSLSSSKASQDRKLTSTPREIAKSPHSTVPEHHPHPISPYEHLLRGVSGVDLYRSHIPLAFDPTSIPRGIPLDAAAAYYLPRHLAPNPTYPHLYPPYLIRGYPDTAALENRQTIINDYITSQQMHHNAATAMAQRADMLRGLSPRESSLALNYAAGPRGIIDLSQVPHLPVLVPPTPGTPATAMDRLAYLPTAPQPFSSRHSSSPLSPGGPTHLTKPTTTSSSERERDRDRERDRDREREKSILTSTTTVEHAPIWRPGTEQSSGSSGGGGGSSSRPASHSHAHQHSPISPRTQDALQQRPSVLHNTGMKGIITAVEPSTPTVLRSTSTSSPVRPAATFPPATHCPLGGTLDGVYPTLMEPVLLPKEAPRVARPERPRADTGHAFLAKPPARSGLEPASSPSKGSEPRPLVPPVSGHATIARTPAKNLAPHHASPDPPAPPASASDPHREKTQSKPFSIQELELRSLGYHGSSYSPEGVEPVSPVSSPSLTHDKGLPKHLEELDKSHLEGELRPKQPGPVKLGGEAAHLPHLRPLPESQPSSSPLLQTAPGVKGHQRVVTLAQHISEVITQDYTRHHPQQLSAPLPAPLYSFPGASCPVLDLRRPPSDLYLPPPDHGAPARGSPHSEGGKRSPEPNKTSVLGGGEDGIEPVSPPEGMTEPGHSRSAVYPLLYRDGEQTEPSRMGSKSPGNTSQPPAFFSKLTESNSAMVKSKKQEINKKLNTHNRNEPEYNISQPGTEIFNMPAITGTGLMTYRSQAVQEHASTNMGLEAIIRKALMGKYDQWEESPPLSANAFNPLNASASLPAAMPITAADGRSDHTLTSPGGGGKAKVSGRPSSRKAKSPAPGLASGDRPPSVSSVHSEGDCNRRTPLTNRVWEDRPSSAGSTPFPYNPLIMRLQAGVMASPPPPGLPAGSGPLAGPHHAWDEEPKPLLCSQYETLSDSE
A general note: In western blotting, separated proteins are transferred to a membrane and probed.

A further series has as its system HDACs. As to the kind of experiment: HDAC-Glo I/II Assays. The note with it: Table S1. The class given is biochemical.
In series [1] the test system is histone acetylation at H3K27 and H4K5. As to the kind of experiment: Western blot analysis of histone acetylation. The series is classed as cell-based.
A short description of another series: Cytotoxicity. The class given is cell-based. The note with it: Fig. S3.
The target of a further series is T1, HDAC6 (Homo sapiens, UniProt Q9UBN7).
T1 sequence (Q9UBN7 1-1215): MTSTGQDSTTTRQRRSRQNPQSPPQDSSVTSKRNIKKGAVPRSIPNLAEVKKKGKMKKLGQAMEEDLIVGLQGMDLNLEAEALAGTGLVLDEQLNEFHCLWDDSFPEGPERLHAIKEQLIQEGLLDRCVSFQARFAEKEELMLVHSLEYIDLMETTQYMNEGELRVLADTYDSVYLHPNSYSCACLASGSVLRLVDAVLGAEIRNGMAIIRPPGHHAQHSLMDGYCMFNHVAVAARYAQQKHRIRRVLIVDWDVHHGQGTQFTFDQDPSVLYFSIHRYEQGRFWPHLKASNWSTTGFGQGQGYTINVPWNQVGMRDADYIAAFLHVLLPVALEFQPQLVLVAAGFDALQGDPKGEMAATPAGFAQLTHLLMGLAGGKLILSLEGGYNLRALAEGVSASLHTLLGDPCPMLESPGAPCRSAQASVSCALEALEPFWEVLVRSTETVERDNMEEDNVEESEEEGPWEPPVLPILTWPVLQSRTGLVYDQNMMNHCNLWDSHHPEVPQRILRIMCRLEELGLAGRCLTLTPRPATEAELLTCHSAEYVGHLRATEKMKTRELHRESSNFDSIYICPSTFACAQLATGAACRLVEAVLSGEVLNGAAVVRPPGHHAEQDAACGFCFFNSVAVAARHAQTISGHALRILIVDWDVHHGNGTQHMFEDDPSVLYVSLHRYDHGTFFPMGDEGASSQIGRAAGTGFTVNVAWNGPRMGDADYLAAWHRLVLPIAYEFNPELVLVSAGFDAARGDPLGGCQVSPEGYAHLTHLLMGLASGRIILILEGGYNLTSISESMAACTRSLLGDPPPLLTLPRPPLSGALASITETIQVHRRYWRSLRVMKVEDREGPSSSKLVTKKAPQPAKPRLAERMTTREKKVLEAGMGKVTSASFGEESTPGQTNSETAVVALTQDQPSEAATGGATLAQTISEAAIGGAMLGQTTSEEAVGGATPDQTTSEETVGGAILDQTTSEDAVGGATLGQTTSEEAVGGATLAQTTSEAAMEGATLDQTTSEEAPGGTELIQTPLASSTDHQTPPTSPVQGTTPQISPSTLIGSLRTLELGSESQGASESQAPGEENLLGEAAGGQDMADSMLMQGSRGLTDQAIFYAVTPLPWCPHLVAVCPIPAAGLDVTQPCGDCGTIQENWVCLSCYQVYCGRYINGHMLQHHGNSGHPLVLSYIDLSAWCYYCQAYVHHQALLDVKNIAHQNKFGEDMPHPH
As to the kind of experiment: Western blot analysis of HDAC6 protein level in MDA-MB-468 cells. Particulars: 14 h treatment. The class given is cell-based. The gist of the method: (§1)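 MDA-MB-468 cells were treated with test compound for 14 h, then the HDAC isoform protein level was assessed by western blot.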

A further series relates to MDA-MB-468 cells. Put plainly: Colony formation assay. The series is classed as cell-based. The note with it: difference was moderate. The gist of the method: (§2)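 Cells were grown with test compound, and the medium with freshly added compound was replaced every five days until colonies reached suitable size. Colonies were then stained. Four biological replicates.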
Another series deals with BT549. Put plainly: Colony formation assay. The class given is cell-based. Particulars: BT549 breast cancer cells. The essentials: as §2
For another series, the system named is HCC1143. As to the kind of experiment: Colony formation assay. The series is classed as cell-based. The note with it: HCC1143 breast cancer cells. The gist of the method: as §2
The target of another series is HDAC1 (Homo sapiens, UniProt Q13547). As to the kind of experiment: Western blot analysis of HDAC1 protein level in breast cancer cells. The note with it: MDA-MB-468 cells, 14 h treatment. The class given is cell-based. The gist of the method: as §1
HDAC1, sequence (Q13547 whole entry): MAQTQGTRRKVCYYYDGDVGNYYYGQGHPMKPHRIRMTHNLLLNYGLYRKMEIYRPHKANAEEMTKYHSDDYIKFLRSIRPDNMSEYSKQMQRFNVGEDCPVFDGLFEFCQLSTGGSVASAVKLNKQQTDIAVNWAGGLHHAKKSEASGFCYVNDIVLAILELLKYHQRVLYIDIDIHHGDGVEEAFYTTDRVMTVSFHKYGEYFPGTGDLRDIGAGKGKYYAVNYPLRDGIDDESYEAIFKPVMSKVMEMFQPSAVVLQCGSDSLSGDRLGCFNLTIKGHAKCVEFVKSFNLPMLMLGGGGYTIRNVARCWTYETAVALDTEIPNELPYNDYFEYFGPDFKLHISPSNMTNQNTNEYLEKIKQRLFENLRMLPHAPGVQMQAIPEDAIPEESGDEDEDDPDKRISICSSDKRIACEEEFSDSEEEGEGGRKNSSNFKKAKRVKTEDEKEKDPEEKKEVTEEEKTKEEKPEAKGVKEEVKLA
For another series, the system named is T47D. As to the kind of experiment: Colony formation assay. The series is classed as cell-based. Particulars: T47D breast cancer cells. The essentials:
as §2

In the next series the target is HDAC2 (Homo sapiens, UniProt Q92769). As to the kind of experiment: Western blot analysis of HDAC2 protein level in breast cancer cells. The series is classed as cell-based. Particulars: MDA-MB-468 cells, 14 h treatment. The gist of the method: as §1
HDAC2, sequence (Q92769 whole entry): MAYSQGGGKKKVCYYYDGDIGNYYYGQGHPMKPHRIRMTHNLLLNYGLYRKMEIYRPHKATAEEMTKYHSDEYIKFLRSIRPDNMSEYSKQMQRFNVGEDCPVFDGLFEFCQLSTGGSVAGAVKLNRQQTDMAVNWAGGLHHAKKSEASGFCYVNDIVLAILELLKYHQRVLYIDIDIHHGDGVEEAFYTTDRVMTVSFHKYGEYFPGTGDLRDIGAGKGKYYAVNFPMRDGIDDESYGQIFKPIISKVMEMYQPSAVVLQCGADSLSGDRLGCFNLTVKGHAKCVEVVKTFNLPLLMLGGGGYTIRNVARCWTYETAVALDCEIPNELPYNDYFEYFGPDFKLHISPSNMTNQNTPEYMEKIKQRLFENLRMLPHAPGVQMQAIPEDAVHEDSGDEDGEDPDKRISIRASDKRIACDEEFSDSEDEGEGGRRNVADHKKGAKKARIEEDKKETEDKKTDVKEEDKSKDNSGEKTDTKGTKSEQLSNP

Take `CCCCNNC(=O)c1ccc(-c2ccccc2)cc1` [SR-3558]: in the series on class I HDACs (benzoylhydrazide ZBG), the “HDAC isozyme binding preference” value was “preferentially binds to HDAC3”. For the same compound, the “inhibition of class I HDACs” value in the series on class I HDACs was “potent and selective inhibitor”.

Consider `CCCNNC(=O)c1ccc(-c2ccc(NC(=O)CCCCCCC(=O)N[C@H](C(=O)N3C[C@@H](O)C[C@@H]3C(=O)N[C@@H](C)c3ccc(-c4scnc4C)cc3)C(C)(C)C)cc2)cc1` [XZ9002-NC], for which the HDAC3 degradation result on HDAC3 (MDA-MB-468 cells, Fig. 2B) is listed as “did not induce HDAC3 degradation”.

Regarding `CCCNNC(=O)c1ccc(-c2ccc(NC(=O)CCCCCCC(=O)N[C@H](C(=O)N3C[C@H](O)C[C@H]3C(=O)N[C@@H](C)c3ccc(-c4scnc4C)cc3)C(C)(C)C)cc2)cc1` [XZ9002], in the series on HDACs, the “binding of HDAC3 compared with other HDACs” value is “more strongly”. For the same compound, the histone acetylation result in series [1] (Fig. 2A and Fig. S2, moderate effects compared to 15 and CRBN-based PROTACs) was “dose-dependently increased”. Moreover, the “potency to induce histone hyperacetylation compared to 15” value in [1] (Fig. S2) is “less potent”. Besides, in “Cytotoxicity”, the “potency to induce cytotoxicity compared to 15” value is “less potent”. Further, the “change in protein level of HDAC6” value at HDAC6 is “no significant changes”. For the same compound, the “inhibition of clonogenic growth compared to XZ9002-NC” value with MDA-MB-468 cells was “more effective”. The “suppression of clonogenic growth compared to XZ9002-NC” value in the series on BT549, in the series on HCC1143 and with T47D was “markedly more potent” throughout. At HDAC1, the “change in protein level of HDAC1” value is listed as “no significant changes”. Besides, the “change in protein level of HDAC2” value at HDAC2 is “no significant changes”. For the same compound, the “time for HDAC3 to rebound to the steady level after washout” value on HDAC3 (MDA-MB-468, 125 nM for 14 h then drug-free medium) was “more than 12 h”. For the same compound, the HDAC3 degraded on HDAC3 (MDA-MB-468, 125 nM, 8 h treatment) came out at 70%. The “start of HDAC3 degradation” value on HDAC3 (MDA-MB-468, 125 nM, time course) is given as at most 2 h. Moreover, the “HDAC3 degradation after pre-incubation with proteasome inhibitor MG132” value on HDAC3 (MDA-MB-468, XZ9002 125 nM, MG132 1 μM for 1 h) is recorded as “blocked”. Also, on HDAC3 (MDA-MB-468, XZ9002 125 nM, VH032 10 μM for 1 h), the “HDAC3 degradation after pre-incubation with VHL ligand VH032” value is given as “blocked”.
